In ChEMBL document CHEMBL3779766, “Synthesis and biological evaluation of quinoline analogues of flavones as potential anticancer agents and tubulin polymerization inhibitors” (Eur J Med Chem, 2016):
Calls of active or inactive are those of the source. The rule behind the calls is not given here.

Assays:
MCF7 [1] = assay: Antiproliferative activity against human MCF7 cells assessed as cell viability after 48 hrs by MTT assay; assay type: functional, cell-based; settings: MCF7, 48 h
Method in brief: (§1)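 Cancer cells were seeded at 5×10³ per well in RPMI complete medium. The next day the medium was replaced with a range of test concentrations, with a no-drug RPMI control. Plates ran 48 h at 37 °C, then MTT (4 mg/mL solution) was added for 3 h. Formazan was dissolved in DMSO and absorbance read at 540 nm. Triplicate determinations.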

A2780 [2] = assay: Antiproliferative activity against human A2780 cells assessed as cell viability after 48 hrs by MTT assay; assay type: functional, cell-based; settings: A2780, 48 h; method in brief: as §1
A2780 [3] = assay: Antiproliferative activity against cisplatin resistant human A2780 cells assessed as cell viability after 48 hrs by MTT assay; assay type: functional, cell-based; settings: A2780, 48 h; method in brief: as §1
[4] = Antiproliferative activity against human MCF7/MX cells assessed as cell viability after 48 hrs by MTT assay; assay type: functional, cell-based; method in brief: as §1
A2780 [5] = assay: Cell cycle arrest in cisplatin resistant human A2780 cells assessed as accumulation at G2/M phase at 3 uM after 24 hrs by propidium iodide staining based flow cytometry (reference value: 19.63%); assay type: functional
A2780 [6] = assay: Cell cycle arrest in human A2780 cells assessed as accumulation at G2/M phase at 3 uM after 24 hrs by propidium iodide staining based flow cytometry (reference value: 12.71%); assay type: functional
MCF7 [7] = assay: Cell cycle arrest in human MCF7 cells assessed as accumulation at G2/M phase at 3 uM after 72 hrs by propidium iodide staining based flow cytometry (reference value: 6.18%); assay type: functional
[8] = Cell cycle arrest in human MCF7/MX cells assessed as accumulation at G2/M phase at 3 uM after 72 hrs by propidium iodide staining based flow cytometry (reference value: 5.68%); assay type: functional
Tubulin (Sus scrofa) [9] = target: T1, Tubulin (Sus scrofa) (UniProt P02554+P02550); settings: 10 uM
Tubulin (Sus scrofa) [10] = target: T1, Tubulin (Sus scrofa); assay: Inhibition of porcine brain tubulin polymerization at 50 uM measured for 1 hr by fluorescence assay
Method in brief: (§2)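 Polymerization was tracked by a fluorescent reporter incorporating into microtubules (ex 360/em 420 nm) every 1 min for 1 h. Controls were paclitaxel 3 µM (stabilizer) and CA-4 10 µM (destabilizer).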

A2780 [11] = assay: Cell cycle arrest in cisplatin resistant human A2780 cells assessed as accumulation at G2/M phase at 100 uM after 24 hrs by propidium iodide staining based flow cytometry (reference value: 19.63%); assay type: functional
Tubulin (Sus scrofa) [12] = target: T1, Tubulin (Sus scrofa); assay: Inhibition of porcine brain tubulin polymerization at 100 uM measured for 1 hr by fluorescence assay; method in brief: as §2
[13] = Cell cycle arrest in human MCF7/MX cells assessed as accumulation at G2/M phase at 100 uM after 72 hrs by propidium iodide staining based flow cytometry (reference value: 5.68%); assay type: functional
A2780 [14] = assay: Cell cycle arrest in human A2780 cells assessed as accumulation at G2/M phase at 100 uM after 24 hrs by propidium iodide staining based flow cytometry (reference value: 12.71%); assay type: functional
MCF7 [15] = assay: Cell cycle arrest in human MCF7 cells assessed as accumulation at G2/M phase at 100 uM after 72 hrs by propidium iodide staining based flow cytometry (reference value: 6.18%); assay type: functional
A2780 [16] = assay: Induction of apoptosis in cisplatin resistant human A2780 cells assessed as accumulation at sub G1 phase at 50 uM after 72 hrs by propidium iodide staining based flow cytometry; assay type: functional, cell-based
Method in brief: (§3)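 2.5×10⁵ cells were seeded in 6-well plates for 24 h, then treated for 72 h alongside a vehicle control (0.05% DMSO). Cells were ethanol-fixed (70%), then incubated 0.5 h at 37 °C with RNase A (1 mg/mL) plus propidium iodide. Flow cytometry (FL2) gave the percentage of cells in the sub-G1 region as the apoptotic fraction.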

MCF7/MX = assay: Induction of apoptosis in human MCF7/MX cells assessed as accumulation at sub G1 phase at 50 uM after 72 hrs by propidium iodide staining based flow cytometry; assay type: functional, cell-based; method in brief: as §3
[17] = Cell cycle arrest in human MCF7/MX cells assessed as accumulation at G2/M phase at 50 uM after 72 hrs by propidium iodide staining based flow cytometry (reference value: 5.68%); assay type: functional
MCF7 [18] = assay: Cell cycle arrest in human MCF7 cells assessed as accumulation at G2/M phase at 50 uM after 72 hrs by propidium iodide staining based flow cytometry (reference value: 6.18%); assay type: functional
A2780 [19] = assay: Induction of apoptosis in human A2780 cells assessed as accumulation at sub G1 phase at 50 uM after 72 hrs by propidium iodide staining based flow cytometry; assay type: functional, cell-based; method in brief: as §3
A2780 [20] = assay: Cell cycle arrest in human A2780 cells assessed as accumulation at G2/M phase at 50 uM after 24 hrs by propidium iodide staining based flow cytometry (reference value: 12.71%); assay type: functional
A2780 [21] = assay: Cell cycle arrest in cisplatin resistant human A2780 cells assessed as accumulation at G2/M phase at 50 uM after 24 hrs by propidium iodide staining based flow cytometry (reference value: 19.63%); assay type: functional
MCF7 [22] = assay: Induction of apoptosis in human MCF7 cells assessed as accumulation at sub G1 phase at 50 uM after 72 hrs by propidium iodide staining based flow cytometry; assay type: functional, cell-based; method in brief: as §3

T1 sequence (P02550 whole entry, looked up): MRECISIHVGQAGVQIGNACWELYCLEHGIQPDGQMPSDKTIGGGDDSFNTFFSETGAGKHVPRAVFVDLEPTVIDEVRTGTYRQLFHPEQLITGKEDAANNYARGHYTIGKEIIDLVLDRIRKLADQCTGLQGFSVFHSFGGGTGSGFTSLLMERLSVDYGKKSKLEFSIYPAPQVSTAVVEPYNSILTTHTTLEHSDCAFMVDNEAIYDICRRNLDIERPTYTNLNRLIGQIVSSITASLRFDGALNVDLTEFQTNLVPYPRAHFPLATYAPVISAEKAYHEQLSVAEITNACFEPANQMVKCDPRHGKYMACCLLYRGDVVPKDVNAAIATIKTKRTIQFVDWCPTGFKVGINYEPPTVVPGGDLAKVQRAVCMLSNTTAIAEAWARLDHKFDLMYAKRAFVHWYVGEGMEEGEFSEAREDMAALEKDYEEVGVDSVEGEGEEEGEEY
T1 sequence (P02554 whole entry, looked up): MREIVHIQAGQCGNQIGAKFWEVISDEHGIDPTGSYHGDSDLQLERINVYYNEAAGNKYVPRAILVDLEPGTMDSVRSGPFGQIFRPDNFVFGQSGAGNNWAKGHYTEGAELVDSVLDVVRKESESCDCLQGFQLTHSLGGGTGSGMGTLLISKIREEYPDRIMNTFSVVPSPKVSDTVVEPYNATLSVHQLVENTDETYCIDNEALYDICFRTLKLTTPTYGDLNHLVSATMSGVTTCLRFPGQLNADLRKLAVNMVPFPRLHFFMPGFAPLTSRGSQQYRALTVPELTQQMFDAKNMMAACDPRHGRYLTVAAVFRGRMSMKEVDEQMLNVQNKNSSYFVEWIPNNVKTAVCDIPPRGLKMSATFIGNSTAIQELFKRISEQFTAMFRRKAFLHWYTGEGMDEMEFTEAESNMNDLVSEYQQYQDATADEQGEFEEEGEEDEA

| Structure (SMILES) | IC50 (MCF7 [1]) [µM] | IC50 (A2780 [2]) [µM] | IC50 (A2780 [3]) [µM] | IC50 [4] [µM] | other results |
| --- | --- | --- | --- | --- | --- |
| COc1cc2nc(-c3ccc(O)cc3)cc(C(=O)O)c2c(OC)c1OC | > 100 | > 100 | > 100 | > 100 | – |
| COc1ccc(/C=C\c2cc(OC)c(OC)c(OC)c2)cc1O [COMBRETASTATIN A4] | 1.23 | 2.84 | 2.95 | 2.97 | Activity (A2780 [5]): 25.41%; Activity (A2780 [6]): 78.38%; Activity (MCF7 [7]): 80.09%; Activity [8]: 43.2%; inhibition (Tubulin (Sus scrofa) [9]): Active |
| COc1ccc(-c2cc(CO)c3c(OC)c(OC)c(OC)cc3n2)cc1OC | 60.7 | 7.98 | 23.1 | 37.1 | inhibition (Tubulin (Sus scrofa) [10]): Active |
| COc1ccc(-c2cc(C(=O)O)c3c(OC)c(OC)c(OC)cc3n2)cc1O | 56.3 | 38.7 | > 100 | 98.5 | Activity (A2780 [11]): 43.12%; inhibition (Tubulin (Sus scrofa) [12]): inactive; Activity [13]: 3.74%; Activity (A2780 [14]): 62.15%; Activity (MCF7 [15]): 8% |
| COc1ccc(-c2cc(CO)c3c(OC)c(OC)c(OC)cc3n2)cc1O | 59.5 | 29.6 | 43.3 | 21.5 | inhibition (Tubulin (Sus scrofa) [10]): Active |
| COc1cc2nc(-c3cccc(O)c3)cc(C(=O)O)c2c(OC)c1OC | > 100 | > 100 | > 100 | > 100 | – |
| COc1cc(-c2cc(C(=O)O)c3c(OC)c(OC)c(OC)cc3n2)cc(OC)c1OC | > 100 | > 100 | > 100 | > 100 | – |
| COc1ccc(-c2cc(CO)c3c(OC)c(OC)c(OC)cc3n2)cc1 | 16.4 | 8.04 | 28.4 | 39.8 | inhibition (Tubulin (Sus scrofa) [10]): Active |
| COc1cc(-c2cc(CO)c3c(OC)c(OC)c(OC)cc3n2)ccc1O | 49.7 | 9.19 | 52.2 | 53.9 | – |
| COc1cc(-c2cc(C(=O)O)c3c(OC)c(OC)c(OC)cc3n2)ccc1O | > 100 | > 100 | > 100 | > 100 | inhibition (Tubulin (Sus scrofa) [12]): Active |
| COc1ccc(-c2cc(C(=O)O)c3c(OC)c(OC)c(OC)cc3n2)cc1 | > 100 | > 100 | > 100 | > 100 | inhibition (Tubulin (Sus scrofa) [12]): Active |
| COc1cc(-c2cc(CO)c3c(OC)c(OC)c(OC)cc3n2)cc(OC)c1OC | 16.3 | 11.4 | 8.15 | 14.1 | Activity (A2780 [16]): Active; Activity (MCF7/MX): Active; inhibition (Tubulin (Sus scrofa) [10]): Active; Activity [17]: 44.8%; Activity (MCF7 [18]): 79.59%; Activity (A2780 [19]): Active; Activity (A2780 [20]): 79.59%; Activity (A2780 [21]): 62.31%; Activity (MCF7 [22]): Active |
| COc1ccc(-c2cc(C(=O)O)c3c(OC)c(OC)c(OC)cc3n2)cc1OC | > 100 | > 100 | > 100 | > 100 | – |
| COc1cc2nc(-c3ccc(O)cc3O)cc(C(=O)O)c2c(OC)c1OC | > 100 | > 100 | > 100 | > 100 | inhibition (Tubulin (Sus scrofa) [12]): Active |
